Most compounds without a hit are left out; they make up all but 3.8% or so of the library.
KCNK9 inh: blocks the human KCNK9 two-pore domain potassium channel; Q9NPC2; HEK293 KCNK9, FluxOR thallium flux fluorescence; active compounds read low; AID 488922; B-score at 10 µM; hit rate 1.2% among 310,000;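 active means ratio B-score over 3 SD below the library mean, with starting fluorescence within 5 SD of its mean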;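 further: negative B-score means less thallium flux so channel inhibition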
KCNQ1 pot: human KCNQ1 channel potentiation or activation. P51787. CHO-K1 KCNQ1, thallium flux FluxOR fluorescence; active compounds read high. B-score at 10 µM. hit rate 0.35% among 310,000;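 active means fluorescence ratio B-score, a plate-corrected score, at least three library SD, with initial intensity B-score within 5 SD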
Target sequence (P51787 whole entry, looked up): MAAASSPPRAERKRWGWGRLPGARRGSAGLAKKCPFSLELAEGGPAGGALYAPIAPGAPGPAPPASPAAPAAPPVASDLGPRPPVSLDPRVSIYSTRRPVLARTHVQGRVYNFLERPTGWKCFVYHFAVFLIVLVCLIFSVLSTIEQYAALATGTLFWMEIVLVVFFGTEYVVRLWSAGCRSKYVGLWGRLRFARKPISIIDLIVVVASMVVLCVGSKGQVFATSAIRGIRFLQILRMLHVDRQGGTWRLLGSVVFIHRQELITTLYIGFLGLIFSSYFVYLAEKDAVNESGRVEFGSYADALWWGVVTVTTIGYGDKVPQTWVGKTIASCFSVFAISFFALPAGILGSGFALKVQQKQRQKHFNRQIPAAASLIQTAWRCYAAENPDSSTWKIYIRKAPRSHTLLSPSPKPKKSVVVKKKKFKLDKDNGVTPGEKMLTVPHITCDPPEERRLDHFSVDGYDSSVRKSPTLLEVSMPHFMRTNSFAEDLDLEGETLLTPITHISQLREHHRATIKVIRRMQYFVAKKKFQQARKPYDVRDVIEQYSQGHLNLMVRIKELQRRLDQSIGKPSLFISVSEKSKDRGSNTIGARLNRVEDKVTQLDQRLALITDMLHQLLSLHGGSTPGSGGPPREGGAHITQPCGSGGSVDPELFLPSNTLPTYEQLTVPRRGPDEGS
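Assay system: CHO-K1 cells stably expressing KCNQ1; Medium: assay buffer with matched DMSO; Also added: K+/Tl+ depolarizing stimulus; Dosing: single dose; Timing: dye 90 min, compound 20 min, room temperature; Measured by: kinetic FluxOR thallium fluorescence, 10-s 1-Hz baseline, 110-s post-stimulus read; Read-out: peak-minus-minimum fluorescence over initial fluorescence, negative-control normalized, B-scored.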
hERG protect: shields human hERG channel from block by proarrhythmic agents; Q12809; CHO-hERG, FluxOR thallium flux, dofetilide IC70 present; activation (rescue from dofetilide block), less the hit threshold, % at 10 µM; hit rate 0.51% among 310,000;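 active means activation above the mean of controls blocked by dofetilide plus 5 SD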;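 further: thallium influx through hERG after potassium depolarization seen as dye fluorescence rise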
KCNK3 inh: human KCNK3 channel inhibition, primary screen; hit rate 0.84% among 340,000; O14649; CHO-KCNK3 thallium flux, FluxOR fluorescence; active compounds read low; AID 602410; B-score at 10 µM;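 active means B-score under library mean minus 4 SD, starting fluorescence ratio at most library mean plus 5 SD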;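 further: more negative B-score means stronger inhibition of thallium flux through KCNK3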
KCNQ1 block: inhibitors of human KCNQ1 potassium channel; B-score at 10 µM; hit rate 1.3% among 310,000; AID 2642; CHO-K1 KCNQ1, FluxOR thallium flux fluorescence; active compounds read high; P51787;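 active means compounds whose thallium flux B-score, printed positive for inhibition, exceeds three library SD while starting fluorescence stays within three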;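 further: channel opened by potassium depolarization with thallium stimulus after 20 min compound exposure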
Kir21 block: inhibitors of mouse Kir2.1 inward-rectifier potassium channel; P35561; HEK293-Kir2.1, FluxOR thallium flux fluorescence; active compounds read low; B-score at 10 µM; hit rate 0.85% among 310,000; AID 1672;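 active means fluorescence ratio B-score at or below minus 3 SD of library scores, with starting-brightness B-score within 2 SD, cut at about -4.2 in these data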;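 further: channel flux triggered by added potassium and thallium sulfate stimulus; B-score of peak minus minimum fluorescence over baseline after thallium stimulus; more negative B-score means stronger Kir2.1 block with less thallium influx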
Each line names hits and unclear results; the compound was inactive in the other large screens.

CCOc1ccc2nc(N3C(=O)/C(=C/c4ccc(Cl)cc4)NC3=S)sc2c1	KCNQ1 pot 26
Cc1ccc(S(=O)(=O)N(CC(=O)Nc2cccc(N(C)S(C)(=O)=O)c2)c2ccc(Cl)c(Cl)c2)cc1	KCNQ1 block 10
C=CCn1c(=S)[nH]c2sc3c(c2c1=O)CCCC3	KCNQ1 pot 65, hERG protect 12
CC(=O)Nc1ccc(NC2=C(Cl)C(=O)c3ccccc3C2=O)cc1	KCNQ1 block 12 (no result: KCNK3 inh)
Cn1c(C(=O)N2CCCC(C(=O)NCCN3CCOCC3)C2)cc2sccc21 (configuration not stated)	hERG protect 7.3
Cc1cc(=O)oc2c(C)c(OCC(=O)Nc3cccnc3)ccc12	none
Cc1nc(NC(=O)CSc2nnnn2Cc2ccccc2)sc1C	hERG protect 5.0
Cc1ccc(NC(=O)C2CC2c2ccccc2)c([N+](=O)[O-])c1 (configuration not stated)	none
Oc1ccc(Nc2nc(NCC3CCCO3)c3ccccc3n2)cc1 (configuration not stated)	Kir21 block -7.8
O=C(c1ccco1)N1CCCC(N2CCN(c3ccccc3F)CC2)C1 (configuration not stated)	none
N=c1c2c(-c3ccccc3)c(-c3ccccc3)n(Cc3ccco3)c2ncn1CCO	Kir21 block -9.9
COc1cc(NC(=O)CSc2c3c(nc4ccccc24)CCC3)cc(OC)c1OC	none
CCn1c(-c2cc(-c3ccc(OC(C)C)cc3)nc3ccccc23)n[nH]c1=S	KCNQ1 block 6
Cc1ccc(CNC(=O)C2CCCN(c3nc(C)cc(C)n3)C2)cc1 (configuration not stated)	none
O=C(CCCCCN1C(=O)[C@@H]2Cc3ccccc3CN2C1=O)Nc1cccc(F)c1	none
CN1C(=O)/C(=C\c2ccccc2OCc2ccccc2)SC1=S	none
COC(CNC(=O)c1ccc2c(c1)ncn2-c1ccc(C)cc1C)OC	none
CN(C)C(=O)c1ccc(-c2nnc(OCc3nc4ccccc4n3C)c3ccccc23)cc1	none (no result: KCNK9 inh, KCNQ1 pot, hERG protect, KCNQ1 block, Kir21 block)
NC(=O)c1ccsc1NC(=O)c1ccc(S(=O)(=O)N2CCCc3ccccc32)cc1	none
Cc1ccc(S(=O)(=O)CCC(=O)Nc2sccc2C#N)cc1	Kir21 block -4.6
O=C(CC1=NCCNC(c2ccccc2)C1)c1ccccc1O (configuration not stated)	Kir21 block -6
CCCCn1c(N)c(N(CCOC)C(=O)CSc2n[nH]c(-c3ccc(OC)cc3)n2)c(=O)[nH]c1=O	none
CCCn1c(=N)n(CC(O)c2ccco2)c2ccccc21 (configuration not stated)	none
CCOC(=O)c1ccc(NC(=S)NNC(=O)c2cc(-c3cccnc3)nc3ccccc23)cc1	KCNQ1 block 10
CCCCn1c(SCC(=O)N(CC)C2CCS(=O)(=O)C2)nc2cc(S(N)(=O)=O)ccc21 (configuration not stated)	none
Cn1cccc1/C=N/n1c(-c2ccc(C(C)(C)C)cc2)n[nH]c1=S	KCNK9 inh -7.7
COCCNC(=O)C(OC(=O)c1ccco1)c1ccc(OC)cc1 (configuration not stated)	none (no result: KCNK9 inh, KCNQ1 pot, hERG protect, KCNQ1 block, Kir21 block)
O=c1cc2c(c(-c3ccccc3)n1Cc1ccccc1)[C@H](CCO)NC2	none (no result: KCNK9 inh, KCNQ1 pot, hERG protect, KCNQ1 block, Kir21 block)
CCOc1ccc(Cc2c(Cl)nc(N)nc2Cl)cc1	none
CC(=O)Nc1ccc(NC(=O)c2c(C)nn(Cc3ccccc3Cl)c2C)cc1	none
Cc1ccc(-c2nc(N)s[n+]2-c2ccccc2)cc1	hERG protect 10
CC1Cc2ccccc2N1c1nc(C2CC2)nc2c1nnn2Cc1ccccc1 (configuration not stated)	KCNQ1 block 6
N#Cc1nc(-c2ccccc2Cl)oc1NCc1ccco1	KCNK9 inh -7.49
O=C(COC(=O)C1CC(=O)N(Cc2ccco2)C1)c1ccc(OC(=O)c2ccccc2)cc1 (configuration not stated)	Kir21 block -6.21
CC(/C=N/n1c(-c2ccccc2)n[nH]c1=S)=C\c1ccco1	none
CC(NC(=O)Cc1cccc(C(F)(F)F)c1)c1ccc(F)cc1 (configuration not stated)	none
O=C(NNC(=O)c1ccncc1)NC1CCCCC1	hERG protect 8.7
CCNC(=O)C/C(C)=N/NC(=O)C(=O)Nc1ccc(CC)cc1	hERG protect 4.7
Cn1c(=O)c2ccccc2n(CC(=O)NCCC2=CCCCC2)c1=O	none
CCCn1nnnc1SCC(=O)Nc1nnc(CC)s1	hERG protect 17
O=C(NC1CCN(C(=S)NCCc2ccccc2)CC1)C1CCCCC1	none
CN(C(=O)Cn1cccc1C1=NC(c2ccccc2)CO1)c1ccccc1 (configuration not stated)	Kir21 block -4.7
OCCN(CCO)c1ccc(C(c2ccc(Cl)cc2)c2ccc(N(CCO)CCO)cc2Cl)c(Cl)c1	KCNQ1 pot 8
O=C(CCC1CCCC1)NNC(=O)c1ccccc1O	none
COc1ccc(C(c2nnnn2C2CCCCC2)N2CCN(c3ccc(OC)cc3)CC2)cc1 (configuration not stated)	none
COC(=O)COc1ccc(S(=O)(=O)Nc2ccc3c(c2)OCO3)cc1	none
O=C(CSc1ncn[nH]1)N/N=C/c1ccc(C(F)(F)F)cc1	none
CC(C)(C)c1cc(CCC(=O)NNC(=S)NC(=O)c2ccccc2)cc(C(C)(C)C)c1O	KCNQ1 pot 36
OC(CCN1CCOCC1)c1ccccc1 (configuration not stated)	hERG protect 9.3
Cc1[nH]n(-c2ccccc2)c(=O)c1/C=N/NC(=O)c1ccc(O)cc1O	none
O=C1NC(c2ccc(-c3ccccc3[N+](=O)[O-])o2)C(C(=O)c2ccccc2)C(O)(C(F)(F)F)N1 (configuration not stated)	none
O=C(CO/N=C/c1ccc(OC(F)F)cc1)N1CCc2ccccc21	none
O=C(Nc1ccc(Cl)cc1)Nc1nnc(SCc2ccccc2)s1	KCNQ1 block 6
OCC[C@H]1C[C@H](O)[C@@H](O)[C@@]2(OCCCc3ccccc32)O1	none (no result: KCNK9 inh, KCNQ1 pot, hERG protect, KCNQ1 block, Kir21 block)
CC1CCN(C(=S)c2cn(Cc3ccccc3F)c3ccccc23)CC1	KCNK9 inh -6.6
Cc1nc(NCCc2ccc(F)cc2)c2nnn(Cc3ccccc3)c2n1	none
CCN(C(=O)c1cc2c(=O)[nH]c3ccc(C)cc3c2s1)c1ccccc1F	KCNQ1 pot 26, hERG protect 9.2
OC(CNC1CCCc2ccccc21)COc1ccc2ccccc2c1 (configuration not stated)	Kir21 block -10
COC(=O)c1ccc(CNC(=O)COC(=O)CCN2C(=O)C3CC=CCC3C2=O)cc1 (configuration not stated)	none
O=C(NNc1c2ccccc2nc2ccccc12)c1ccccc1Cl	KCNQ1 pot 9
CCCC[C@@H]1CN=C(N)N1CC(C)(C)C	none
CCCn1nc(C(=O)N2CCc3ccccc32)c2ccccc2c1=O	none (no result: KCNK9 inh, KCNQ1 pot, hERG protect, KCNQ1 block, Kir21 block)
CCN(C(=O)C(C)Sc1nnc(-c2ccncc2)n1C)C1CCCCC1 (configuration not stated)	none (no result: KCNK9 inh, KCNQ1 pot, hERG protect, KCNQ1 block, Kir21 block)
CCC[C@@H](CN1CCC[C@H]1CN1C(N)=NC[C@H]1C(C)C)N1C[C@@H](Cc2ccccc2)N(CCCC2CCCC2)C1=N	none (no result: KCNK9 inh, KCNQ1 pot, hERG protect, KCNQ1 block, Kir21 block)

From PubChem
